The record followed here is ChEMBL document CHEMBL1649115, “Enhanced susceptibility to antifungal oligopeptides in yeast strains overexpressing ABC multidrug efflux pumps” (Antimicrob Agents Chemother, 2008).

Series [1] deals with Candida albicans. Nature of the series: Prodrug stability in fluconazole sensitive Candida albicans isolate B3 assessed as compound cleavage rate measured per mg of protein. Type of series: ADME, organism-based. The conditions noted are these: in vivo.
Series [2] deals with Saccharomyces cerevisiae. The series is described as follows: Drug uptake in Saccharomyces cerevisiae AD12345678 at 200 uM pretreated for 10 mins measured after 60 mins by fluorescamine staining. Type of series: ADME, organism-based. The conditions noted are these: in vivo, 1 h.
The subject of series [3] is Candida albicans. Nature of the series: Prodrug stability in fluconazole sensitive Candida albicans isolate Gu4 assessed as compound cleavage rate measured per mg of protein. The conditions noted are these: in vivo. Type of series: ADME, organism-based. Put shortly:
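Oligopeptides were incubated with cell extracts of the yeast cells, and their hydrolytic enzymes cleaved them. The amino acids released were quantified by the Cd-ninhydrin method.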

Series [4] relates to Saccharomyces cerevisiae. Nature of the series: Drug uptake in Saccharomyces cerevisiae ADMDR1 expressing Candida albicans MDR1 efflux pump at 200 uM pretreated for 10 mins measured after 60 mins by fluorescamine staining. It counts as ADME, organism-based. The settings on record: in vivo, 1 h.
In series [5] the test system is Saccharomyces cerevisiae. Nature of the series: Prodrug stability in wild type Saccharomyces cerevisiae ATCC 9763 assessed as compound cleavage rate measured per mg of protein. Type of series: ADME, organism-based. The settings on record: in vivo.
Series [6] concerns Saccharomyces cerevisiae. The series is described as follows: Drug uptake in Saccharomyces cerevisiae ADCDR1 expressing Candida albicans CDR1 efflux pump at 200 uM pretreated for 10 mins measured after 60 mins by fluorescamine staining. The settings on record: in vivo, 1 h. Type of series: ADME, organism-based.
Series [7] relates to Candida albicans. The series is described as follows: Prodrug stability in wild type Candida albicans 10261 assessed as compound cleavage rate measured per mg of protein. It counts as ADME, organism-based. The settings on record: in vivo.
Series [8] concerns Saccharomyces cerevisiae. The series is described as follows: Prodrug stability in Saccharomyces cerevisiae ADMDR1 expressing Candida albicans MDR1 efflux pump assessed as compound cleavage rate measured per mg of protein. It counts as ADME, organism-based. The settings on record: in vivo.
The test system of series [9] is Saccharomyces cerevisiae. The series is described as follows: Drug uptake in Saccharomyces cerevisiae ADCDR2 expressing Candida albicans CDR2 efflux pump at 200 uM pretreated for 10 mins measured after 60 mins by fluorescamine staining. It counts as ADME, organism-based. The settings on record: in vivo, 1 h.
The test system of series [10] is Saccharomyces cerevisiae. Nature of the series: Prodrug stability in Saccharomyces cerevisiae ADCDR1 expressing Candida albicans CDR1 efflux pump assessed as compound cleavage rate measured per mg of protein. Type of series: ADME, organism-based. The settings on record: in vivo.
In series [11] the test system is Saccharomyces cerevisiae. Nature of the series: Prodrug stability in Saccharomyces cerevisiae ADCDR2 expressing Candida albicans CDR2 efflux pump assessed as compound cleavage rate measured per mg of protein. It counts as ADME, organism-based. The settings on record: in vivo.
For series [12], the system named is Saccharomyces cerevisiae. Nature of the series: Prodrug stability in Saccharomyces cerevisiae AD12345678 assessed as compound cleavage rate measured per mg of protein. The settings on record: in vivo. It counts as ADME, organism-based.
Series [13] has as its system Candida albicans. The series is described as follows: Antifungal activity against fluconazole resistant Candida albicans isolate B4 overexpressing MDR1 in RPMI-1640 buffered medium after 24 hrs by microdilution method. The settings on record: Candida albicans, isolate B4, 24 h; read-out: MIC. It counts as functional. Summed up: (§1)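 C. albicans cells were grown in 2% glucose, 1% yeast extract, 1% Bacto peptone medium before testing. […] CARE-2 fingerprinting confirmed that each pair is a single strain.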
On the technique in general: In broth dilution the organism is exposed to a series of concentrations in liquid medium.

Series [14] concerns Candida albicans. Nature of the series: Antifungal activity against wild type Candida albicans 10261 in RPMI-1640 buffered medium after 24 hrs by microdilution method. The settings on record: Candida albicans, 10261, 24 h; read-out: MIC. Type of series: functional. Put shortly: as §1
In series [15] the test system is Saccharomyces cerevisiae. The series is described as follows: Antifungal activity against Saccharomyces cerevisiae AD12345678 in YNPG medium containing 1 mg/ml […] after 24 hrs by microdilution method. Type of series: functional. The settings on record: AD12345678, 24 h.
The subject of series [16] is Candida albicans. The series is described as follows: Antifungal activity against fluconazole sensitive Candida albicans isolate Gu4 in RPMI-1640 buffered medium after 24 hrs by microdilution method. It counts as functional. The settings on record: Candida albicans, isolate Gu4, 24 h; read-out: MIC. Put shortly: as §1
The subject of series [17] is Candida albicans. The series is described as follows: Antifungal activity against fluconazole resistant Candida albicans isolate Gu5 overexpressing CDR1 and CDR2 in RPMI-1640 buffered medium after 24 hrs by microdilution method. It counts as functional. The settings on record: isolate Gu5, 24 h. Summed up:
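C. albicans cells were grown in 2% glucose, 1% yeast extract, 1% Bacto peptone medium before testing. CARE-2 fingerprinting confirmed that each pair is a single strain.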

The test system of series [18] is Candida albicans. The series is described as follows: Antifungal activity against fluconazole sensitive Candida albicans isolate B3 in RPMI-1640 buffered medium after 24 hrs by microdilution method. Type of series: functional. The settings on record: Candida albicans, isolate B3, 24 h; read-out: MIC. Summed up:
as §1

For series [19], the system named is Saccharomyces cerevisiae. Nature of the series: Antifungal activity against wild type Saccharomyces cerevisiae ATCC 9763 in YNPG medium containing 1 mg/ml […] after 24 hrs by microdilution method. It counts as functional. The conditions noted are these: ATCC 9763, 24 h.
Series [20] deals with Saccharomyces cerevisiae. Nature of the series: Antifungal activity against Saccharomyces cerevisiae ADMDR1 expressing Candida albicans MDR1 efflux pump in YNPG medium containing 1 mg/ml […] after 24 hrs by microdilution method. It counts as functional. The settings on record: ADMDR1, 24 h.
Series [21] has as its system Saccharomyces cerevisiae. The series is described as follows: Antifungal activity against Saccharomyces cerevisiae ADCDR1 expressing Candida albicans CDR1 efflux pump in YNPG medium containing 1 mg/ml […] after 24 hrs by microdilution method. Type of series: functional. The conditions noted are these: ADCDR1, 24 h.
The test system of series [22] is Saccharomyces cerevisiae. The series is described as follows: Antifungal activity against Saccharomyces cerevisiae ADCDR2 expressing Candida albicans CDR2 efflux pump in YNPG medium containing 1 mg/ml […] after 24 hrs by microdilution method. It counts as functional. The settings on record: ADCDR2, 24 h.
The subject of series [23] is Saccharomyces cerevisiae. Nature of the series: Antifungal activity against Saccharomyces cerevisiae AD12345678 in YNPG-proline medium after 24 hrs by microdilution method. Type of series: functional. The conditions noted are these: AD12345678, 24 h.
Series [24] has as its system Saccharomyces cerevisiae. Nature of the series: Antifungal activity against Saccharomyces cerevisiae ADCDR2 expressing Candida albicans CDR2 efflux pump in YNPG-proline medium after 24 hrs by microdilution method. It counts as functional. The settings on record: ADCDR2, 24 h.
Series [25] deals with Saccharomyces cerevisiae. The series is described as follows: Antifungal activity against wild type Saccharomyces cerevisiae ATCC 9763 in YNPG-proline medium after 24 hrs by microdilution method. Type of series: functional. The settings on record: ATCC 9763, 24 h.
The test system of series [26] is Saccharomyces cerevisiae. Nature of the series: Antifungal activity against Saccharomyces cerevisiae ADMDR1 expressing Candida albicans MDR1 efflux pump in YNPG-proline medium after 24 hrs by microdilution method. The settings on record: ADMDR1, 24 h. Type of series: functional.
The subject of series [27] is Saccharomyces cerevisiae. Nature of the series: Antifungal activity against Saccharomyces cerevisiae ADCDR1 expressing Candida albicans CDR1 efflux pump in YNPG-proline medium after 24 hrs by microdilution method. Type of series: functional. The settings on record: ADCDR1, 24 h.

In brackets after ≈: the same amount, converted by molar mass. Residues, ends and D or L forms follow the SMILES beside them. *: point of attachment. Ethyl(2-NH2) = NCC*

As to `CC(C)C[C@H](NC(=O)[C@H](CC(C)C)NC(=O)[C@@H](N)COCCN)C(=O)NCC(=O)O` (H-S(Ethyl(2-NH2))LLG-OH), the Stability in series [1] was determined as 20 nmol/min; in series [3], 20 nmol/min; in series [5] it was 14 nmol/min; in series [7] it was 20 nmol/min; in series [8] it was 14 nmol/min; in [10] it was 14 nmol/min. Also, the Stability in series [11] and in [12] was 14 nmol/min throughout. Also, the Drug uptake in series [2] worked out at 0.51 nmol/min/mg; in [4], 0.65 nmol/min/mg; in series [6], 0.83 nmol/min/mg; in series [9], 0.96 nmol/min/mg.

As to `CC(C)C[C@H](NC(=O)[C@H](CC(C)C)NC(=O)[C@H](CC(C)C)NC(=O)[C@@H](N)COCCN)C(=O)NCC(=O)O` (H-S(Ethyl(2-NH2))LLLG-OH), the Stability amounted to 20 nmol/min in series [1]; 20 nmol/min in series [3]; 14 nmol/min in series [5]; 20 nmol/min in series [7]; 14 nmol/min in [8]; 14 nmol/min in series [10]. The Stability in series [11] and in series [12] was 14 nmol/min in each case. Moreover, the Drug uptake in [2] came to 0.31 nmol/min/mg; in series [4], 0.28 nmol/min/mg; in series [6], 0.49 nmol/min/mg; in series [9], 0.51 nmol/min/mg.

A word on the MIC: it is the lowest concentration found to suppress growth. For the molecule `[N-]=[N+]=CC(=O)CC[C@H](N)C(=O)O` [6-DIAZO-5-OXO-L-NORLEUCINE], the Drug uptake in [2] is 2 nmol/min/mg; in [4], 1.98 nmol/min/mg; in series [6], 2.32 nmol/min/mg; in series [9], 2.25 nmol/min/mg. The MIC in series [13] was 4 µg/mL (≈ 23.4 µM); in series [14], 4 µg/mL (≈ 23.4 µM); in series [15] it was 0.5 µg/mL (≈ 2.92 µM); in series [16], 4 µg/mL (≈ 23.4 µM); in series [17], 1 µg/mL (≈ 5.84 µM); in series [18] it was 4 µg/mL (≈ 23.4 µM). For the same molecule, the MIC amounted to 0.5 µg/mL (≈ 2.92 µM) in [19], 0.5 µg/mL (≈ 2.92 µM) in [20], 0.125 µg/mL (≈ 0.73 µM) in series [21] and 0.25 µg/mL (≈ 1.46 µM) in series [22].

For `[N-]=[N+]=CC(=O)OC[C@H](N)C(=O)O` [AZASERINE], the Drug uptake in [2] was 1.75 nmol/min/mg; in series [4], 1.7 nmol/min/mg; in series [6], 2.15 nmol/min/mg; in series [9] it was 1.92 nmol/min/mg. The MIC worked out at 32 µg/mL (≈ 185 µM) in series [13]; 16 µg/mL (≈ 92.4 µM) in series [14]; 2 µg/mL (≈ 11.6 µM) in [15]; 16 µg/mL (≈ 92.4 µM) in series [16]; 16 µg/mL (≈ 92.4 µM) in series [17]; 32 µg/mL (≈ 185 µM) in series [18]. The MIC in series [19] was found to be 2 µg/mL (≈ 11.6 µM); in [20], 2 µg/mL (≈ 11.6 µM); in series [21], 1 µg/mL (≈ 5.78 µM); in series [22], 1 µg/mL (≈ 5.78 µM).

On to `C[C@H](NC(=O)[C@H](Cc1cnc[nH]1)NC(=O)[C@H](CO)NC(=O)[C@@H](N)CC(=O)O)C(=O)N[C@@H](CCCCN)C(=O)N[C@@H](CCCNC(=N)N)C(=O)N[C@@H](Cc1cnc[nH]1)C(=O)N[C@@H](Cc1cnc[nH]1)C(=O)NCC(=O)N[C@@H](Cc1ccc(O)cc1)C(=O)N[C@@H](CCCCN)C(=O)N[C@@H](CCCNC(=N)N)C(=O)N[C@@H](CCCCN)C(=O)N[C@@H](Cc1ccccc1)C(=O)N[C@@H](Cc1cnc[nH]1)C(=O)N[C@@H](CCC(=O)O)C(=O)N[C@@H](CCCCN)C(=O)N[C@@H](Cc1cnc[nH]1)C(=O)N[C@@H](Cc1cnc[nH]1)C(=O)N[C@@H](CO)C(=O)N[C@@H](Cc1cnc[nH]1)C(=O)N[C@@H](CCCNC(=N)N)C(=O)NCC(=O)N[C@@H](Cc1ccc(O)cc1)C(=O)O` [HISTATIN 5], for which the Stability in series [1], in [3] and in series [7] was 0.3 nmol/min throughout. Further, the MIC is 32 µg/mL (≈ 10.5 µM) in [13]; 128 µg/mL (≈ 42.2 µM) in [23]; 32 µg/mL (≈ 10.5 µM) in series [14]; 32 µg/mL (≈ 10.5 µM) in series [16]; 128 µg/mL (≈ 42.2 µM) in series [24]; 32 µg/mL (≈ 10.5 µM) in series [17]. Besides, the MIC in series [18] came out at 32 µg/mL (≈ 10.5 µM); in series [25] it was 128 µg/mL (≈ 42.2 µM); in [26], 128 µg/mL (≈ 42.2 µM); in series [27], 128 µg/mL (≈ 42.2 µM).
